This note sets out measurements from ChEMBL document CHEMBL1255352, “Polyclonal population structure of Streptococcus pneumoniae isolates in Spain carrying mef and mef plus erm(B)” (2008).

As a reminder, the MIC50 is an inhibitory concentration at the 50% level, which refers to growth in some studies and to a panel of isolates in others. In general, MIC90 refers to an inhibitory concentration at the 90% level, which refers to growth in some studies and to a panel of isolates in others. Read a low MIC90 as higher susceptibility. One may read the MIC as the smallest concentration in the dilution series that meets the test's criterion for growth inhibition.

Structures are written as SMILES. Converted amounts (≈) assume the structure as drawn.

The subject of assay [1] is Streptococcus pneumoniae. The assay can be described thus: Antibacterial activity against mef-positive Streptococcus pneumoniae isolates assessed as resistance incidence by broth microdilution method. Type of assay: functional. A digest of the protocol: (§1)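 Clinical isolates were tested by CLSI broth microdilution against penicillin G, cefotaxime, erythromycin, clindamycin, telithromycin, tetracycline and levofloxacin, incubated at 35°C in ambient air, with ATCC 49619 as the control in each run. Isolates were classed as resistant using CLSI breakpoints.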
Background: In broth dilution the organism is exposed to a series of concentrations in liquid medium.

Assay [2] deals with Streptococcus pneumoniae. In words: Antibacterial activity against mef-positive Streptococcus pneumoniae isolates by broth microdilution method. Type of assay: functional. The method, boiled down: (§2)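 Broth microdilution MICs per CLSI guidelines. Agents tested were penicillin G, cefotaxime, erythromycin, clindamycin, telithromycin, tetracycline and levofloxacin. Plates were incubated at 35°C in ambient air. S. pneumoniae ATCC 49619 served as the reference strain in each run.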

For assay [3], the system named is Streptococcus pneumoniae. The assay can be described thus: Antibacterial activity against mef and erm(B) positive Streptococcus pneumoniae isolates by broth microdilution method. Type of assay: functional. A digest of the protocol: as §2
Assay [4] concerns Streptococcus pneumoniae. In words: Antibacterial activity against mef and erm(B) positive Streptococcus pneumoniae isolates assessed as resistance incidence by broth microdilution method. Type of assay: functional. The method, boiled down: as §1
Assay [5] relates to Streptococcus pneumoniae. In words: Antibacterial activity against erm(B) and mef(E)-positive Streptococcus pneumoniae isolate Spain 6B by broth microdilution method. Type of assay: functional. A digest of the protocol: (§3)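 MICs by broth microdilution following CLSI guidelines, incubated at 35°C in ambient air. S. pneumoniae ATCC 49619 served as reference strain in each run. CLSI breakpoints applied. Isolates typed for mef(A)/mef(E) by PCR and by MLST.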

Assay [6] concerns Streptococcus pneumoniae. The assay can be described thus: Antibacterial activity against erm(B) and mef(E)-positive Streptococcus pneumoniae isolate Sweden 15A-25 by broth microdilution method. Type of assay: functional. The method, boiled down:
as §3

Assay [7] deals with Streptococcus pneumoniae. In words: Antibacterial activity against erm(B) and mef(E)-positive Streptococcus pneumoniae isolate CC-6B by broth microdilution method.
For assay [8], the system named is Streptococcus pneumoniae. In words: Antibacterial activity against mef(E)-positive Streptococcus pneumoniae isolate Spain 9V-3 by broth microdilution method. Type of assay: functional. The method, boiled down: as §2

Take `CC1(C)S[C@@H]2[C@H](NC(=O)Cc3ccccc3)C(=O)N2[C@H]1C(=O)O` [PENICILLIN G]: the Activity in the assay on Streptococcus pneumoniae [1] is recorded as 35.5%; in the assay on Streptococcus pneumoniae [4], 46.7%. For the same compound, the figures for the MIC50 in the assay with Streptococcus pneumoniae [2] and against Streptococcus pneumoniae [3] were 0.03 µg/mL (≈ 0.0897 µM) and 1 µg/mL (≈ 2.99 µM), respectively. The MIC90 in the assay with Streptococcus pneumoniae [2] amounted to 1 µg/mL (≈ 2.99 µM); in the assay on Streptococcus pneumoniae [3], 4 µg/mL (≈ 12 µM). The minimal inhibitory concentration (MIC) against Streptococcus pneumoniae [5] came to 4 µg/mL (≈ 12 µM); against Streptococcus pneumoniae [6] it was 0.12 µg/mL (≈ 0.359 µM); with Streptococcus pneumoniae [7] it was 0.12 µg/mL (≈ 0.359 µM); with Streptococcus pneumoniae [8], 0.12 µg/mL (≈ 0.359 µM).

As for `C[C@H]1COc2c(N3CCN(C)CC3)c(F)cc3c(=O)c(C(=O)O)cn1c23.C[C@H]1COc2c(N3CCN(C)CC3)c(F)cc3c(=O)c(C(=O)O)cn1c23.O` [LEVOFLOXACIN], the MIC50 against Streptococcus pneumoniae [2] and in the assay with Streptococcus pneumoniae [3] was 1 µg/mL throughout. Moreover, the MIC90 in the assay with Streptococcus pneumoniae [2] and against Streptococcus pneumoniae [3] was 1 µg/mL each time.

In the case of `CC[C@H]1OC(=O)[C@H](C)C(=O)[C@H](C)[C@@H](O[C@@H]2O[C@H](C)C[C@H](N(C)C)[C@H]2O)[C@](C)(OC)C[C@@H](C)C(=O)[C@H](C)[C@H]2N(CCCCn3cnc(-c4cccnc4)c3)C(=O)O[C@]12C` [TELITHROMYCIN], the MIC50 was 0.12 µg/mL (≈ 0.148 µM) against Streptococcus pneumoniae [2] and 0.06 µg/mL (≈ 0.0739 µM) against Streptococcus pneumoniae [3]. The MIC90 came to 0.5 µg/mL (≈ 0.616 µM) in the assay on Streptococcus pneumoniae [2] and 0.25 µg/mL (≈ 0.308 µM) in the assay with Streptococcus pneumoniae [3]. Besides, the minimal inhibitory concentration (MIC) in the assay with Streptococcus pneumoniae [5] is 0.08 µg/mL (≈ 0.0985 µM); against Streptococcus pneumoniae [6] it was 0.008 µg/mL (≈ 0.00985 µM); against Streptococcus pneumoniae [7], less than 0.01 µg/mL; against Streptococcus pneumoniae [8], 0.05 µg/mL (≈ 0.0616 µM).

On to `CC[C@H]1OC(=O)[C@H](C)[C@@H](O[C@H]2C[C@@](C)(OC)[C@@H](O)[C@H](C)O2)[C@H](C)[C@@H](O[C@@H]2O[C@H](C)C[C@H](N(C)C)[C@H]2O)[C@](C)(O)C[C@@H](C)C(=O)[C@H](C)[C@@H](O)[C@]1(C)O` [ERYTHROMYCIN], for which the MIC50 turned out to be 4 µg/mL (≈ 5.45 µM) in the assay with Streptococcus pneumoniae [2] and 64 µg/mL (≈ 87.2 µM) against Streptococcus pneumoniae [3]. Further, the MIC90 with Streptococcus pneumoniae [2] is 16 µg/mL (≈ 21.8 µM); in the assay with Streptococcus pneumoniae [3], greater than 64 µg/mL. The minimal inhibitory concentration (MIC) was no less than 64 µg/mL in the assay with Streptococcus pneumoniae [5], no less than 64 µg/mL in the assay with Streptococcus pneumoniae [6], 32 µg/mL (≈ 43.6 µM) in the assay with Streptococcus pneumoniae [7] and 0.5 µg/mL (≈ 0.681 µM) in the assay on Streptococcus pneumoniae [8].

Regarding `CCC[C@@H]1C[C@@H](C(=O)N[C@@H]([C@H]2O[C@H](SC)[C@H](O)[C@@H](O)[C@H]2O)[C@H](C)Cl)N(C)C1` [CLINDAMYCIN], the Activity in the assay with Streptococcus pneumoniae [1] was found to be 0%; in the assay with Streptococcus pneumoniae [4] it was 62.2%. Moreover, the MIC50 in the assay with Streptococcus pneumoniae [2] is 0.03 µg/mL (≈ 0.0706 µM); against Streptococcus pneumoniae [3], 64 µg/mL (≈ 151 µM). For the same compound, the MIC90 with Streptococcus pneumoniae [2] is 0.25 µg/mL (≈ 0.588 µM); in the assay with Streptococcus pneumoniae [3], greater than 64 µg/mL. In addition, the minimum inhibitory concentration (MIC) against Streptococcus pneumoniae [5] is no less than 64 µg/mL; in the assay on Streptococcus pneumoniae [6], no less than 64 µg/mL; against Streptococcus pneumoniae [7], 32 µg/mL (≈ 75.3 µM); with Streptococcus pneumoniae [8], 0.03 µg/mL (≈ 0.0706 µM).

Consider `CO/N=C(\C(=O)N[C@@H]1C(=O)N2C(C(=O)O)=C(COC(C)=O)CS[C@H]12)c1csc(N)n1` [CEFOTAXIME], for which the Activity in the assay on Streptococcus pneumoniae [1] is listed as 17.7%; with Streptococcus pneumoniae [4], 4.4%. Moreover, the values for the MIC50 in the assay with Streptococcus pneumoniae [2] and against Streptococcus pneumoniae [3] were 0.01 µg/mL (≈ 0.022 µM) and 0.5 µg/mL (≈ 1.1 µM), respectively. For the same compound, the results for the MIC90 in the assay with Streptococcus pneumoniae [2] and in the assay on Streptococcus pneumoniae [3] were 0.25 µg/mL (≈ 0.549 µM) and 2 µg/mL (≈ 4.39 µM), respectively. The MIC amounted to 1 µg/mL (≈ 2.2 µM) against Streptococcus pneumoniae [5], 0.06 µg/mL (≈ 0.132 µM) against Streptococcus pneumoniae [6], 0.12 µg/mL (≈ 0.263 µM) against Streptococcus pneumoniae [7] and 0.06 µg/mL (≈ 0.132 µM) against Streptococcus pneumoniae [8].

With `CN(C)[C@@H]1C(O)=C(C(N)=O)C(=O)[C@@]2(O)C(O)=C3C(=O)c4c(O)cccc4[C@@](C)(O)[C@H]3C[C@@H]12` [TETRACYCLINE], the results for the Activity with Streptococcus pneumoniae [1] and in the assay on Streptococcus pneumoniae [4] were 13.3% and 55.5%, respectively. Further, the MIC50 was 1 µg/mL (≈ 2.25 µM) against Streptococcus pneumoniae [2] and 16 µg/mL (≈ 36 µM) with Streptococcus pneumoniae [3]. Besides, the MIC90 is 4 µg/mL (≈ 9 µM) in the assay on Streptococcus pneumoniae [2] and greater than 32 µg/mL against Streptococcus pneumoniae [3]. The minimal inhibitory concentration (MIC) was no less than 64 µg/mL in the assay with Streptococcus pneumoniae [5], no less than 64 µg/mL in the assay with Streptococcus pneumoniae [6], 4 µg/mL (≈ 9 µM) in the assay on Streptococcus pneumoniae [7] and 0.5 µg/mL (≈ 1.13 µM) against Streptococcus pneumoniae [8].
